Test results: ChEMBL document CHEMBL1139303, “One-pot synthesis of 5-phenylimino, 5-thieno or 5-oxo-1,2,3-dithiazoles and evaluation of their antimicrobial and antitumor activity” (2009)
≈ marks a conversion by molar mass, not a printed value. Calls of active or inactive are those of the source. No cut-off for these calls is given here.

Tests used:
Candida tropicalis [1] = experiment: Ratio of MFC to MIC against Candida tropicalis DSM 1346; type: functional
Outline: (§1)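 Yeasts pre-grown on yeast extract peptone dextrose medium, 30 °C, 24 h. MIC and MFC by macro-dilution broth method; compounds in DMSO, max 2.13% solvent in cultures. Amphotericin B and fluconazole as references. MFC/MIC ratio computed; ≥4 taken as fungistatic. Triplicate.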

Candida tropicalis [2] = experiment: Antifungal activity against Candida tropicalis DSM 1346 after 24 hrs by broth macrodilution method; type: functional; details: DSM 1346, 24 h; outline: as §1
Candida albicans [3] = experiment: Antifungal activity against Candida albicans ATCC 10231 after 24 hrs by broth macrodilution method; type: functional; details: ATCC 10231, 24 h; outline: as §1
Nakaseomyces glabratus [4] = experiment: Antifungal activity against Candida glabrata DSM6425 after 24 hrs by broth macrodilution method; type: functional; details: DSM6425, 24 h; outline: as §1
Candida albicans [5] = experiment: Ratio of MFC to MIC against Candida albicans ATCC 10231; type: functional
Outline: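 C. albicans ATCC10231 was pre-grown on yeast extract peptone dextrose agar for 24 h at 30 °C. MIC and MFC were determined by broth macro-dilution, with compounds dissolved in DMSO at no more than 2.13% solvent in the liquid culture. Each endpoint was measured in triplicate, and the MFC was divided by the MIC to give the ratio.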

Nakaseomyces glabratus [6] = experiment: Ratio of MFC to MIC against Candida glabrata DSM6425; type: functional; outline: as §1
Pichia kudriavzevii = experiment: Antifungal activity against Issatchenkia orientalis DSM6128 at 50 ug after 24 hrs by agar diffusion method; type: functional, organism-based
Outline: (§2)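 Yeasts grown on yeast extract peptone dextrose medium at 30 °C for 24 h, then agar well diffusion with 50 µg compound in 80% DMSO; 80% DMSO alone as control. Averaged inhibition zone diameter from triplicate, scored 6-9, 9-12 or >12 mm.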

Bacillus cereus [7] = experiment: Antibacterial activity against Bacillus cereus at 50 ug after 24 hrs by agar diffusion method; type: functional; details: for zone of inhibition at 50 µg/disc: read-out: IZ
Outline: (§3)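 Bacteria pre-grown 24 h on nutritive agar (tryptone soy agar for E. faecalis, L. inocua) at 37 °C (30 °C for E. faecalis, L. inocua, B. cereus). Agar well diffusion with 50 µg compound in 80% DMSO; 80% DMSO alone as control. Inhibition zone diameter averaged from triplicate, scored 6-9, 9-12, >12 mm.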

Staphylococcus aureus [8] = experiment: Antibacterial activity against Staphylococcus aureus ATCC 25923 after 24 hrs by broth macrodilution method; type: functional; details: ATCC 25923, 24 h
Outline: (§4)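 Bacteria pre-grown 24 h on nutritive agar (tryptone soy agar for E. faecalis, L. inocua) at 37 °C (30 °C for E. faecalis, L. inocua, B. cereus). MIC and MBC determined by macro-dilution broth method; MBC = lowest concentration killing 99.99% of inoculum. Compounds in DMSO, max 2.13% solvent in cultures. Triplicate.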

MDA-MB-231 [9] = experiment: Antiproliferative activity against human MDA-MB-231 cells at 10 uM after 72 hrs by MTT assay; type: functional; details: MDA-MB-231, 72 h
Outline: (§5)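 5000 cells per well added to pre-equilibrated medium at 37 °C; compounds from 10^-3 M DMSO stocks, final 10^-5 M. After 72 h, MTT (5 g/L) for 4 h, formazan dissolved in DMSO, OD 550 nm. % growth inhibition vs 1% DMSO medium (0%) and 10% SDS lysis (100%); mean ± SEM, 24 measures, three independent experiments.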

MDA-MB-231 [10] = experiment: Antiproliferative activity against human MDA-MB-231 cells after 72 hrs by MTT assay; type: functional; details: MDA-MB-231, 72 h; outline: as §5
Bacillus cereus [11] = experiment: Antibacterial activity against Bacillus cereus after 24 hrs by broth macrodilution method; type: functional; outline: as §4
MCF7 = experiment: Antiproliferative activity against human MCF7 cells after 72 hrs by MTT assay; type: functional; details: MCF7, 72 h; outline: as §5
Candida albicans [12] = experiment: Antifungal activity against Candida albicans ATCC 10231 at 50 ug after 24 hrs by agar diffusion method; type: functional; details: for zone of inhibition at 50 µg/disc: ATCC 10231, 24 h, read-out: IZ; outline: as §2
Candida tropicalis [13] = experiment: Antifungal activity against Candida tropicalis DSM 1346 at 50 ug after 24 hrs by agar diffusion method; type: functional; details: for zone of inhibition at 50 µg/disc: DSM 1346, 24 h, read-out: IZ; outline: as §2
Nakaseomyces glabratus [14] = experiment: Antifungal activity against Candida glabrata DSM6425 at 50 ug after 24 hrs by agar diffusion method; type: functional; details: for zone of inhibition at 50 µg/disc: DSM6425, 24 h, read-out: IZ; outline: as §2
Listeria innocua [15] = experiment: Antibacterial activity against Listeria innocua at 50 ug after 24 hrs by agar diffusion method; type: functional; details: for zone of inhibition at 50 µg/disc: read-out: IZ; outline: as §3
Enterococcus faecalis [16] = experiment: Antibacterial activity against Enterococcus faecalis CIP 103214 at 50 ug after 24 hrs by agar diffusion method; type: functional; details: for zone of inhibition at 50 µg/disc: CIP 103214, 24 h, read-out: IZ; outline: as §3
Klebsiella pneumoniae = experiment: Antibacterial activity against Klebsiella pneumoniae CIP 53153 at 50 ug after 24 hrs by agar diffusion method; type: functional, organism-based; outline: as §3
Escherichia coli [17] = experiment: Antibacterial activity against Escherichia coli ATCC 25922 at 50 ug after 24 hrs by agar diffusion method; type: functional; details: for zone of inhibition at 50 µg/disc: ATCC 25922, 24 h, read-out: IZ; outline: as §3
Staphylococcus aureus [18] = experiment: Antibacterial activity against Staphylococcus aureus ATCC 25923 at 50 ug after 24 hrs by agar diffusion method; type: functional; details: for zone of inhibition at 50 µg/disc: Staphylococcus aureus, ATCC 25923, 24 h, read-out: IZ; outline: as §3
Pseudomonas aeruginosa = experiment: Antibacterial activity against Pseudomonas aeruginosa ATCC 27853 at 50 ug after 24 hrs by agar diffusion method; type: functional, organism-based; outline: as §3
Escherichia coli [19] = experiment: Antibacterial activity against Escherichia coli ATCC 25922 after 24 hrs by broth macrodilution method; type: functional; details: ATCC 25922, 24 h; outline: as §4
Enterococcus faecalis [20] = experiment: Antibacterial activity against Enterococcus faecalis CIP 103214 after 24 hrs by broth macrodilution method; type: functional; details: CIP 103214, 24 h; outline: as §4
Listeria innocua [21] = experiment: Antibacterial activity against Listeria innocua after 24 hrs by broth macrodilution method; type: functional; outline: as §4

Structure (SMILES) | Ratio (Candida tropicalis [1]) | MFC (Candida tropicalis [2]) [µg/mL] | MIC (Candida tropicalis [2]) [µg/mL] | MFC (Candida albicans [3]) [µg/mL] | MIC (Candida albicans [3]) [µg/mL] | MFC (Nakaseomyces glabratus [4]) [µg/mL] | MIC (Nakaseomyces glabratus [4]) [µg/mL] | Ratio (Nakaseomyces glabratus [6]) | Activity (Pichia kudriavzevii) | zone of inhibition at 50 µg/disc (Bacillus cereus [7]) [mm] | MBC (Staphylococcus aureus [8]) [µg/mL] | MIC (Staphylococcus aureus [8]) [µg/mL] | inhibition at 10 µM (MDA-MB-231 [9]) [%] | GI50 (MDA-MB-231 [10]) [µM] | MBC (Bacillus cereus [11]) [µg/mL] | MIC (Bacillus cereus [11]) [µg/mL] | GI50 (MCF7) [µM] | zone of inhibition at 50 µg/disc (Candida albicans [12]) [mm] | Activity (Klebsiella pneumoniae) | Activity (Pseudomonas aeruginosa) | also measured
OC(Cn1cncn1)(Cn1cncn1)c1ccc(F)cc1F [FLUCONAZOLE] | >32 | > 128 | 4 (≈ 13.1 µM) | > 128 | 2 (≈ 6.53 µM) | > 128 | 4 (≈ 13.1 µM) | >32 |  |  |  |  |  |  |  |  |  |  |  |  | Ratio (Candida albicans [5]): >64
C[C@@H]1[C@H](O)[C@@H](C)/C=C/C=C/C=C/C=C/C=C/C=C/C=C/[C@H](O[C@@H]2O[C@H](C)[C@@H](O)[C@H](N)[C@@H]2O)C[C@@H]2O[C@](O)(C[C@@H](O)C[C@@H](O)[C@H](O)CC[C@@H](O)C[C@@H](O)CC(=O)O[C@H]1C)C[C@H](O)[C@H]2C(=O)O [AMPHOTERICIN B] | 2 | 2 (≈ 2.16 µM) | 1 (≈ 1.08 µM) | 0.5 (≈ 0.541 µM) | 0.25 (≈ 0.271 µM) | 2 (≈ 2.16 µM) | 2 (≈ 2.16 µM) | 2 |  |  |  |  |  |  |  |  |  |  |  |  | Ratio (Candida albicans [5]): 2
CCOC(=O)c1nss/c1=N\c1ccccc1 |  | > 48 | 32 (≈ 120 µM) | > 48 | 48 (≈ 180 µM) | 48 (≈ 180 µM) | 32 (≈ 120 µM) | 1.5 | inactive | 6 | > 48 | 48 (≈ 180 µM) | 0 | > 10 | > 48 | 48 (≈ 180 µM) | > 10 | > 12 | inactive | inactive | zone of inhibition at 50 µg/disc (Candida tropicalis [13]): 9 mm; zone of inhibition at 50 µg/disc (Nakaseomyces glabratus [14]): 9 mm; Activity (Listeria innocua [15]): inactive; Activity (Enterococcus faecalis [16]): inactive; Activity (Escherichia coli [17]): inactive; zone of inhibition at 50 µg/disc (Staphylococcus aureus [18]): 6 mm
S=c1ssnc1-c1ccccn1 | 1.5 | 48 (≈ 226 µM) | 32 (≈ 151 µM) | > 48 | 32 (≈ 151 µM) | 48 (≈ 226 µM) | 8 (≈ 37.7 µM) | 6 | inactive | 9 | > 48 | 48 (≈ 226 µM) | 0 | > 10 | > 48 | > 48 | > 10 | > 12 | inactive | inactive | MBC (Escherichia coli [19]): > 48 µg/mL; MIC (Escherichia coli [19]): > 48 µg/mL; zone of inhibition at 50 µg/disc (Candida tropicalis [13]): 9 mm; zone of inhibition at 50 µg/disc (Nakaseomyces glabratus [14]): 9 mm; zone of inhibition at 50 µg/disc (Listeria innocua [15]): 9 mm; zone of inhibition at 50 µg/disc (Enterococcus faecalis [16]): > 12 mm; MBC (Enterococcus faecalis [20]): > 48 µg/mL; MIC (Enterococcus faecalis [20]): 48 µg/mL (≈ 226 µM); MBC (Listeria innocua [21]): > 48 µg/mL; MIC (Listeria innocua [21]): 16 µg/mL (≈ 75.4 µM); zone of inhibition at 50 µg/disc (Escherichia coli [17]): 6 mm; zone of inhibition at 50 µg/disc (Staphylococcus aureus [18]): 12 mm
O=c1ssnc1-c1ccccc1 |  |  |  |  |  |  |  |  | inactive |  |  |  | 0 | > 10 |  |  | > 10 |  | inactive | inactive | Activity (Bacillus cereus [7]): inactive; MBC (Escherichia coli [19]): > 48 µg/mL; MIC (Escherichia coli [19]): > 48 µg/mL; Activity (Candida albicans [12]): inactive; Activity (Candida tropicalis [13]): inactive; Activity (Nakaseomyces glabratus [14]): inactive; Activity (Listeria innocua [15]): inactive; Activity (Enterococcus faecalis [16]): inactive; zone of inhibition at 50 µg/disc (Escherichia coli [17]): 6 mm; Activity (Staphylococcus aureus [18]): inactive
CCOC(=O)c1nssc1=S |  | > 48 | 48 (≈ 232 µM) | > 48 | 48 (≈ 232 µM) | 48 (≈ 232 µM) | 32 (≈ 154 µM) | 1.5 | inactive | 9 | > 48 | 48 (≈ 232 µM) | 0 | > 10 | > 48 | > 48 | > 10 | > 12 | inactive | inactive | MBC (Escherichia coli [19]): > 48 µg/mL; MIC (Escherichia coli [19]): > 48 µg/mL; zone of inhibition at 50 µg/disc (Candida tropicalis [13]): 6 mm; zone of inhibition at 50 µg/disc (Nakaseomyces glabratus [14]): 6 mm; zone of inhibition at 50 µg/disc (Listeria innocua [15]): 6 mm; zone of inhibition at 50 µg/disc (Enterococcus faecalis [16]): 9 mm; MBC (Enterococcus faecalis [20]): > 48 µg/mL; MIC (Enterococcus faecalis [20]): > 48 µg/mL; MBC (Listeria innocua [21]): > 48 µg/mL; MIC (Listeria innocua [21]): 32 µg/mL (≈ 154 µM); zone of inhibition at 50 µg/disc (Escherichia coli [17]): 9 mm; Activity (Staphylococcus aureus [18]): 12 mm
